Experiments:
αIIbβ3 CHO K1 cells [1] = assay: Cell adhesion inhibition assay with soluble peptides; format: cell-based; settings: soluble peptide 1 pM to 100 µM; 0.5% GRGDSC monolayer; 300 µM cRGDFG
platelets [2] = settings: cited from earlier work; for inhibition of Fbg binding to platelets: ref Bennett et al., 1988
platelets [3] = settings: ref Bennett et al., 1988; cited from earlier work
αIIbβ3 CHO K1 cells [4] = assay: Adhesion of transfected cells to GRGDSC monolayer in presence of inhibitors; format: cell-based; settings: 0.5% GRGDSC SAM
αIIbβ3 = settings: platelets; ref Bennett et al., 1988; cited from earlier work
CHO K1 cells = assay: Block of cell attachment to GRGDSC monolayer by cRGDFG; format: cell-based; settings: cRGDFG 300 µM; 0.5% GRGDSC SAM
Method in brief: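 Untransfected CHO K1 cells (F12K, 10% FBS, 37 °C, 5% CO2) were seeded on 0.5% GRGDSC SAMs, with or without cRGDFG 300 µM. The GRGDSC surface was made by coupling cysteine-terminated peptide (1 mM, 37 °C, 1 h) to a maleimide-presenting monolayer with tri(ethylene glycol) background. Adherent cells were scored by optical microscopy.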

αvβ3 = settings: ref Haubner et al., 1996; cited from earlier work
αIIbβ3 CHO K1 cells [5] = assay: Cell adhesion assay on self-assembled monolayers presenting immobilized peptides; format: cell-based; settings: Fbg adsorbed on dodecanethiol (hydrophobic) monolayer; 300 µM cRGDFG

In the case of AGDV, the “block of cell attachment by soluble peptide to a monolayer presenting GRGDS” value (αIIbβ3 CHO K1 cells [1]) is given as “blocked cell attachment” and the “inhibition of Fbg binding to activated platelets” value (platelets [2]; soluble peptide competing with radiolabeled Fbg, ref Plow et al., 1985) is given as “failure of an AGDV peptide to inhibit Fbg binding”.

In the case of HHLGGAKQAGDV, the “block of cell attachment by soluble peptide to a monolayer presenting GRGDS” value (αIIbβ3 CHO K1 cells [1]) is reported as “blocked cell attachment”.

In the case of LGGAKQAGDV, the “inhibition of Fbg binding to platelets” value (platelets [2]) is given as “inhibited Fbg binding to platelets with an affinity comparable to that of RGDS” and the “inhibition of binding of A2A9 to platelets” value (platelets [3]) is given as “could inhibit the binding of A2A9”.

With PAC-1 the “effect on adhesion of αIIbβ3 CHO K1 cells to a monolayer presenting GRGDSC” value (αIIbβ3 CHO K1 cells [4]; PAC-1 antibody together with cRGDFG 300 µM) was “prevented cell adhesion”.

For RGDS, the “inhibition of PAC-1 binding” value (αIIbβ3) is listed as “blocked the binding of both PAC-1 and Fbg to platelets with equal potency” and the “inhibition of Fbg binding to platelets” value (platelets [2]) is listed as “blocked the binding of both PAC-1 and Fbg to platelets with equal potency”.

In the case of cRGDFG (head to tail), the “effect on adhesion of αIIbβ3 CHO K1 cells to a monolayer presenting GRGDSC” value (αIIbβ3 CHO K1 cells [4]; cRGDFG 300 µM) is given as “did not interfere with adhesion”, the “block of attachment of CHO K1 cells to a monolayer presenting GRGDSC” value (CHO K1 cells) is given as “efficiently block the attachment” and the “affinity for αvβ3 relative to that for αIIbβ3” value (αvβ3) is given as “approximately 1,400 fold”.

B1: Fbg: Human fibrinogen, plasma protein, adsorbed to hydrophobic monolayer as positive control (protein)
chain 1: ADSGEGDFLAEGGGVRGPRVVERHQSACKDSDWPFCSDEDWNYKCPSGCRMKGLIDEVNQDFTNRINKLKNSLFEYQKNNKDSHSLTTNIMEILRGDFSSANNRDNTYNRVSEDLRSRIEVLKRKVIEKVQHIQLLQKNVRAQLVDMKRLEVDIDIKIRSCRGSCSRALAREVDLKDYEDQQKQLEQVIAKDLLPSRDRQHLPLIKMKPVPDLVPGNFKSQLQKVPPEWKALTDMPQMRMELERPGGNEITRGGSTSYGTGSETESPRNPSSAGSWNSGSSGPGSTGNRNPGSSGTGGTATWKPGSSGPGSTGSWNSGSSGTGSTGNQNPGSPRPGSTGTWNPGSSERGSAGHWTSESSVSGSTGQWHSESGSFRPDSPGSGNARPNNPDWGTFEEVSGNVSPGTRREYHTEKLVTSKGDKELRTGKEKVTSGSTTTTRRSCSKTVTKTVIGPDGHKEVTKEVVTSEDGSDCPEAMDLGTLSGIGTLDGFRHRHPDEAAFFDTASTGKTFPGFFSPMLGEFVSETESRGSESGIFTNTKESSSHHPGIAEFPSRGKSSSYSKQFTSSTSYNRGDSTFESKSYKMADEAGSEADHEGTHSTKRGHAKSRPVRGIHTSPLGKPSLSP
chain 2: QGVNDNEEGFFSARGHRPLDKKREEAPSLRPAPPPISGGGYRARPAKAAATQKKVERKAPDAGGCLHADPDLGVLCPTGCQLQEALLQQERPIRNSVDELNNNVEAVSQTSSSSFQYMYLLKDLWQKRQKQVKDNENVVNEYSSELEKHQLYIDETVNSNIPTNLRVLRSILENLRSKIQKLESDVSAQMEYCRTPCTVSCNIPVVSGKECEEIIRKGGETSEMYLIQPDSSVKPYRVYCDMNTENGGWTVIQNRQDGSVDFGRKWDPYKQGFGNVATNTDGKNYCGLPGEYWLGNDKISQLTRMGPTELLIEMEDWKGDKVKAHYGGFTVQNEANKYQISVNKYRGTAGNALMDGASQLMGENRTMTIHNGMFFSTYDRDNDGWLTSDPRKQCSKEDGGGWWYNRCHAANPNGRYYWGGQYTWDMAKHGTDDGVVWMNWKGSWYSMRKMSMKIRPFFPQQ
chain 3: YVATRDNCCILDERFGSYCPTTCGIADFLSTYQTKVDKDLQSLEDILHQVENKTSEVKQLIKAIQLTYNPDESSKPNMIDAATLKSRKMLEEIMKYEASILTHDSSIRYLQEIYNSNNQKIVNLKEKVAQLEAQCQEPCKDTVQIHDITGKDCQDIANKGAKQSGLYFIKPLKANQQFLVYCEIDGSGNGWTVFQKRLDGSVDFKKNWIQYKEGFGHLSPTGTTEFWLGNEKIHLISTQSAIPYALRVELEDWNGRTSTADYAMFKVGPEADKYRLTYAYFAGGDAGDAFDGFDFGDDPSDKFFTSHNGMQFSTWDNDNDKFEGNCAEQDGSGWWMNKCHAGHLNGVYYQGGTYSKASTPNGYDNGIIWATWKTRWYSMKKTTMKIIPFNRLTIGEGQQHHLGGAKQAGDV
With B1 the “adhesion and spreading of αIIbβ3 CHO cells on adsorbed Fbg (positive control)” value (αIIbβ3 CHO K1 cells [5]) was “adhered and spread”.
